Screens: PubChem BioAssay, NMMLSC
MEKK3 PB1 HTS = MEKK3-MEK5 PB1 interaction, increase or decrease; Q99759; bead-based flow cytometry, Alexa488-MEK5 binding to MEKK3; actives lie on both sides; 0 = blocked by unlabeled MEK5, 100 = vehicle; binding response (% of control), % at 10 µM; 290,000 compounds, 1.4% hits; AID 1529;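 active means binding response more than 3 SD above or below the average of its plate-row segment, actives on both sides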;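 further: Alexa488 bead fluorescence after subtracting the streptavidin-only scavenger bead signal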
Efflux pump mplx = inhibitors of Candida antifungal efflux pumps expressed in yeast; S. cerevisiae Candida pump triplex, Nile Red efflux; inhibition, % at 10 µM; 330,000 compounds, 0.44% hits; AID 485275;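 active means plate passing quality check with inhibition over a set limit, or well fluorescence over plate mean plus 4 SD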;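 further: Nile Red retained in pooled yeast measured as flow cytometry median fluorescence; higher means more Nile Red kept so more efflux inhibition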
MEKK2wt PB1 HTS = raises or lowers MEK5 binding to wildtype human MEKK2 PB1 domain; binding response (% of control), % at 10 µM; 290,000 compounds, 1.1% hits; bead flow cytometry, Alexa488-MEK5 binding to MEKK2 WT; actives lie on both sides; in the data active means binding response below about 67% or above about 130%
ABCB1 block = human ABCB1 inhibition, ABCG2 as counter-screen | P08183 | CCRF-Adr cells, JC-1 efflux, flow cytometry | inhibition, % at 6.6 µM | 190,000 compounds, 0.067% hits; in the data active means inhibition above about 40%;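 further: higher value means more JC-1 retained so stronger ABCB1 efflux block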
MEKK2 mut-MEK5 = signal of MEK5 binding to mutant human MEKK2 PB1 domain; percent response, % at 10 µM; 290,000 compounds, 0.35% hits; AID 1530; bead flow cytometry, Alexa488-MEK5 binding to MEKK2 mutant; in the data active means percent response above about 24%, passing the limit was not always enough
ABCG2 block = inhibitors of human ABCG2 transporter, ABCB1 counter-screen. inhibition, % at 6.6 µM. 190,000 compounds, 0.1% hits. IgMXP3 cells, JC-1 efflux, flow cytometry. Q9UNQ0. AID 1325;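 active means inhibition above 80%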
Target sequence (Q9UNQ0 whole entry, looked up): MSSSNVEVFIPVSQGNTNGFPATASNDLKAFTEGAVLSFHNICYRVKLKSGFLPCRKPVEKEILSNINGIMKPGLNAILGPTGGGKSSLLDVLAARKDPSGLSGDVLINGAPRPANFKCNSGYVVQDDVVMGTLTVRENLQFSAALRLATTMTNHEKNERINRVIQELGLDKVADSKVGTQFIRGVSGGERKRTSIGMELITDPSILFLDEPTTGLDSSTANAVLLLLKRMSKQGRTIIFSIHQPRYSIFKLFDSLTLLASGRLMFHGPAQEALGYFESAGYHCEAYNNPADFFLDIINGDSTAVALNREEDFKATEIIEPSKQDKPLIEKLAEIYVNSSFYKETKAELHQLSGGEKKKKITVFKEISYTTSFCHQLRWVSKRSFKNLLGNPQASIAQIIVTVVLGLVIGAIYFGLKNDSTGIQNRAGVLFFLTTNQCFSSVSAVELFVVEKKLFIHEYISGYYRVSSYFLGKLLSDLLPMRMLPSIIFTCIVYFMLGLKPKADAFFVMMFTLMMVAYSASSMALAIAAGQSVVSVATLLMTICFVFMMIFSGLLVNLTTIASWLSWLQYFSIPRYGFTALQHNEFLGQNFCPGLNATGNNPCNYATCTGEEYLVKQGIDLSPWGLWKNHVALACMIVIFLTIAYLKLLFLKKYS
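test system = two drug-resistant human cell lines, ABCG2 and ABCB1 | amount = 3 million cells/mL final, two lines in 1:1 ratio | reagent = JC-1 transporter substrate | doses = one concentration, 6.6 µM final | incubation = 10 min at 25 °C | signal = flow cytometric JC-1 green MFI at 530 nm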
MEKK2wt confirm = raises or lowers MEK5 binding to wildtype human MEKK2, retest. shares compounds with MEKK3 PB1 HTS. binding response (% of control), % at 10 µM. bead flow cytometry, Alexa488-MEK5 binding to MEKK2 WT; actives lie on both sides. 5,900 compounds, 2.4% hits; in the data active means binding response below about 16% or above about 210%; inactive means in between
MEKK2mut confirm = signal of MEK5 binding to mutant human MEKK2, retest; shares compounds with MEKK3 PB1 HTS; bead flow cytometry, Alexa488-MEK5 binding to MEKK2 mutant; percent response, % at 10 µM; 5,900 compounds, 2% hits; in the data active means percent response mostly above about 71%, no sharp cut-off; inactive means mostly below about 38%;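 further: higher means compound restores mutant binding toward wildtype level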
MEKK3-MEK5 inh = confirmation of inhibitors of MEK5 binding to human MEKK3; shares compounds with MEKK3 PB1 HTS; bead flow cytometry, Alexa488-MEK5 binding to MEKK3; hits give low values; binding response (% of control), % at 10 µM; 5,900 compounds, 1.8% hits; AID 1894;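 active means binding response below 72% of control, or above a set upper limit, though filed actives all read lower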
Each line names hits and unclear results; the compound was inactive in the other large screens (follow-up assays come after a bar, where shown); [ ] = another dose, or the depositor's remark. This is a sample that favours compounds with a hit; in the whole collection about 2.5% have one here.

CCOc1ccccc1C(=O)N(Cc1ccc(C)o1)C1CCS(=O)(=O)C1 (stereo not drawn)	none (no result: ABCB1 block, ABCG2 block)
O=C(NCCCn1ccnc1)c1ccc(COc2ccccc2)o1	none (no result: MEKK3 PB1 HTS, MEKK2wt PB1 HTS, ABCB1 block, MEKK2 mut-MEK5, ABCG2 block)
CC(/C=N\NC(=O)CN1CCN(S(=O)(=O)c2ccc(C)cc2)CC1)=C\c1ccccc1	MEKK3 PB1 HTS 132.0 | MEKK2wt confirm inactive | MEKK2mut confirm inactive | MEKK3-MEK5 inh inactive
O=C(NCC1CCCO1)C1CCCN1C(=O)Nc1ccc(Cl)c(Cl)c1 (stereo not drawn)	MEKK3 PB1 HTS 4.0[inhibitor], MEKK2wt PB1 HTS 5.0[inhibitor] | MEKK2wt confirm inactive | MEKK2mut confirm inactive | MEKK3-MEK5 inh inactive
COc1ccc2[nH]c(=O)c(CNC3CCCCC3)cc2c1	MEKK3 PB1 HTS 78[inhibitor] | MEKK2wt confirm inactive | MEKK2mut confirm inactive | MEKK3-MEK5 inh inactive
CC(=O)c1sc(NC(=O)C(C)Oc2ccc3c(C)cc(=O)oc3c2)nc1C (stereo not drawn)	none (no result: ABCB1 block, ABCG2 block)
N=c1n(CC(=O)c2ccc([N+](=O)[O-])cc2)c2ccccc2n1Cc1ccc(Cl)cc1	MEKK2wt PB1 HTS 138.0 | MEKK2wt confirm inactive | MEKK2mut confirm inactive | MEKK3-MEK5 inh inactive
CCOC(=O)Cn1cnc(-c2ccc([N+](=O)[O-])cc2)c1	none
Cc1cc(Cl)c2oc(C(=O)N(C)Cc3ccon3)c(C)c2c1	none (no result: ABCB1 block, ABCG2 block)
COc1ccc(-c2sc(Nc3ccccc3)n[n+]2-c2ccc(F)cc2)cc1Br	none (no result: ABCB1 block, ABCG2 block)
Cc1cccc2c1-c1sc(C(=O)Nc3ccccc3N3CCN(C)CC3)cc1CO2	MEKK2wt PB1 HTS 162 (no result: ABCB1 block, ABCG2 block) | MEKK2wt confirm inactive | MEKK2mut confirm inactive | MEKK3-MEK5 inh inactive
COc1cccc(-c2c(C#N)c(N)nc3c2c(=O)nc2sccn23)c1	none
COc1ccc(-c2cc(C(=O)Nc3ccc(S(=O)(=O)Nc4ncccn4)cc3)c3ccccc3n2)cc1	none (no result: ABCB1 block, ABCG2 block)
COc1cccc(/C=c2\sc3nc(-c4cccs4)nn3c2=O)c1OC	none (no result: MEKK3 PB1 HTS, MEKK2wt PB1 HTS, MEKK2 mut-MEK5)
Cc1ccc(Sc2nc3ccc(C)cn3c(=O)c2/C=N/O)cc1	none
CN(C)CCCN(C(=O)c1ccc(C(=O)c2ccccc2)cc1)c1nc2cc3c(cc2s1)OCCO3	MEKK2wt PB1 HTS 166, MEKK2 mut-MEK5 27 (no result: ABCB1 block, ABCG2 block) | MEKK2wt confirm inactive | MEKK2mut confirm inactive | MEKK3-MEK5 inh inactive
O=C(COc1ccc2ccc(=O)oc2c1)N1CC[C@@]2(O)CCCC[C@H]2C1	MEKK3 PB1 HTS 2.0[inhibitor], MEKK2wt PB1 HTS 1.0[inhibitor] (no result: ABCB1 block, ABCG2 block) | MEKK2wt confirm inactive | MEKK2mut confirm inactive | MEKK3-MEK5 inh inactive
O=C1NC(Cc2ccccc2)c2nc3ccc(Br)cc3c(=O)n2-c2cc(Cl)ccc21 (stereo not drawn)	none (no result: MEKK3 PB1 HTS, MEKK2wt PB1 HTS, ABCB1 block, MEKK2 mut-MEK5, ABCG2 block)
Cc1ccc(/C=N/NS(=O)(=O)c2ccc([N+](=O)[O-])cc2)o1	MEKK3 PB1 HTS 134 | MEKK2wt confirm inactive | MEKK2mut confirm inactive | MEKK3-MEK5 inh inactive
O=C(Cn1ncc2c([nH]c3ccccc32)c1=O)NCC1CCN(Cc2ccccc2F)CC1	none (no result: ABCB1 block, ABCG2 block)
CCOC(=O)c1ccc(N2C(=O)CC(Nc3ccc(O)cc3)C2=O)cc1 (stereo not drawn)	MEKK3 PB1 HTS 128.0 (no result: ABCB1 block, ABCG2 block) | MEKK2wt confirm inactive | MEKK2mut confirm inactive | MEKK3-MEK5 inh inactive
O=C(CN1CCN(c2ccc(F)cc2)CC1)Nc1nccs1	none (no result: ABCB1 block, ABCG2 block)
C#CCOCCOCCOCCNc1nc(N2CCN(C(=O)[C@H]([C@@H](C)CC)n3cc([C@@H](N)CC(C)C)nn3)CC2)nc(N2CCN(C(=O)[C@H](Cc3cc4ccccc4[nH]3)n3cc([C@@H](N)CC(C)C)nn3)CC2)n1	MEKK2wt PB1 HTS 151, MEKK2 mut-MEK5 52 (no result: Efflux pump mplx, ABCB1 block, ABCG2 block) | MEKK2wt confirm 252 | MEKK2mut confirm 169 | MEKK3-MEK5 inh inactive
CC1=C(C(=O)OCCOc2ccccc2)C(c2coc3ccccc3c2=O)C2=C(CCCC2=O)N1 (stereo not drawn)	MEKK3 PB1 HTS 69[inhibitor] | MEKK2wt confirm inactive | MEKK2mut confirm inactive | MEKK3-MEK5 inh inactive
FC(F)(F)c1cc(CCN2CCNC[C@@H]2Cc2ccccc2)cc(C(F)(F)F)c1	MEKK2wt PB1 HTS 146 (no result: ABCB1 block, ABCG2 block) | MEKK2wt confirm inactive | MEKK2mut confirm inactive | MEKK3-MEK5 inh inactive
Fc1ccc(-c2nn(-c3ccccc3)cc2CNCc2ccccc2)cc1	MEKK2wt PB1 HTS 160.0 | MEKK2wt confirm inactive | MEKK2mut confirm inactive | MEKK3-MEK5 inh inactive
CN(C)CCCN(C(=O)CCS(=O)(=O)c1ccccc1)c1nc2cc3c(cc2s1)OCO3	none (no result: ABCB1 block, ABCG2 block)
CC(=O)N1N=C(N)SC12CCCC2	none
c1ccc(COc2ccc(-c3sc(Nc4ccccc4)n[n+]3-c3ccccc3)cc2)cc1	MEKK2wt PB1 HTS 221.0, MEKK2 mut-MEK5 38.0 (no result: ABCB1 block, ABCG2 block) | MEKK2wt confirm inactive | MEKK2mut confirm inactive | MEKK3-MEK5 inh inactive
COc1ccc(N2C(=O)CCC(C(=O)c3ccccc3)=C2C)cc1	none
CC(C)Cn1c(CN2CCN(C)C(CCO)C2)nc2ccccc21 (stereo not drawn)	none (no result: ABCB1 block, ABCG2 block)
Cc1c(-c2ccccc2)[n+](=O)c(-c2ccc(Br)cc2)c(C)n1[O-]	none (no result: ABCB1 block, ABCG2 block)
Cc1ccc(SCCN2CCC(O)CCC2=O)cc1 (stereo not drawn)	none (no result: ABCB1 block, ABCG2 block)
CC1=C(C(=O)Nc2ccccc2C)C(c2ccc(C)o2)n2c(s/c(=C/c3ccccc3)c2=O)=N1 (stereo not drawn)	none
Cc1[nH]n(-c2ccccc2)c(=O)c1C=NCc1ccncc1	none (no result: ABCB1 block, ABCG2 block)
NC(=O)Cn1c(=O)n(-c2ccccc2)c(=O)c2oc3ccccc3c21	none
C#CCOCCOCCOCCNc1nc(N2CCN(C(=O)[C@H](Cc3cc4ccccc4[nH]3)n3cc([C@@H](N)C(C)CC)nn3)CC2)nc(N2CCN(C(=O)[C@H](CCCCN)n3cc([C@@H](N)CC(C)C)nn3)CC2)n1 (stereo partly drawn)	MEKK2wt PB1 HTS 247, MEKK2 mut-MEK5 95 | MEKK2wt confirm 232 | MEKK2mut confirm 89 | MEKK3-MEK5 inh inactive
COCCNC(=O)Cn1c(=O)n(CCCCCC(=O)Nc2ccccc2)c(=O)c2sccc21	MEKK3 PB1 HTS 135.0 | MEKK2wt confirm inactive | MEKK2mut confirm inactive | MEKK3-MEK5 inh inactive
CC(C)OC(=O)C(NC(=O)c1ccccc1)=C1CCCCC1	MEKK3 PB1 HTS 122 | MEKK2wt confirm inactive | MEKK2mut confirm inactive | MEKK3-MEK5 inh inactive
Cc1c(-c2cccc(Cl)c2)nc2ccccc2c1C(=O)OCC(=O)Nc1ccc2c(c1)OCO2	none
Cc1ccc2c(c1)C1CN(C)CCC1N2C(=O)COc1ccc(N(C)S(=O)(=O)c2cccs2)cc1 (stereo not drawn)	none (no result: ABCB1 block, ABCG2 block)
